These results are taken from ChEMBL document CHEMBL4312005, “Optimization of pyrrolizine-based Schiff bases with 4-thiazolidinone motif: Design, synthesis and investigation of cytotoxicity and anti-inflammatory potency” (Eur J Med Chem, 2020).

Test [1] concerns the target Activin receptor type-1-like (Homo sapiens) (UniProt P37023). In words: Inhibition of recombinant human N-terminal GST-tagged ALK1 (144 to end residues) expressed in baculovirus infected Sf9 insect cells assessed as enzyme activity incubated for 15 mins by [gamma-33]ATP based scintillation counting method relative to control. Set-up: scale not given: the % may be the effect or the level left.

The target of test [2] is Ribosomal protein S6 kinase alpha-5 (Homo sapiens) (UniProt O75582). In words: Inhibition of recombinant human N-terminal GST-tagged full length MSK1 expressed in baculovirus infected Sf9 insect cells assessed as enzyme activity incubated for 15 mins by [gamma-33]ATP based scintillation counting method relative to control. Set-up: scale not given: the % may be the effect or the level left.

Test [3] concerns the target T1, Aurora kinase A (Homo sapiens) (UniProt O14965).
T1 sequence (whole entry): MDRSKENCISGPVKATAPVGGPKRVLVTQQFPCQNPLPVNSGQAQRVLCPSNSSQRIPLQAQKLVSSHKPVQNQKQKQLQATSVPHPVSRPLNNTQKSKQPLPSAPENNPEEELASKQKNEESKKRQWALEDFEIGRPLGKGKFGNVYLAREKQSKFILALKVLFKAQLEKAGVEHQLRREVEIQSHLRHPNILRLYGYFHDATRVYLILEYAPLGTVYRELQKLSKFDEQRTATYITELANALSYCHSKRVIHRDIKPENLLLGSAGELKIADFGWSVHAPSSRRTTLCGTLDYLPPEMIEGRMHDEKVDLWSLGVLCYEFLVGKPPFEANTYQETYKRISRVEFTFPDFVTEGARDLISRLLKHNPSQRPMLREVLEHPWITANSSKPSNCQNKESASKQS
Description: Inhibition of recombinant human N-terminal GST-tagged full length Aurora A expressed in baculovirus infected Sf9 insect cells assessed as enzyme activity incubated for 15 mins by [gamma-33]ATP based scintillation counting method relative to control. On the set-up: scale not given: the % may be the effect or the level left.

The target of test [4] is Epidermal growth factor receptor (Homo sapiens) (UniProt P00533). In words: Inhibition of EGFR (unknown origin) assessed as enzyme activity incubated for 15 mins by [gamma-33]ATP based scintillation counting method relative to control. On the set-up: scale not given: the % may be the effect or the level left.
The target of test [5] is Glycogen synthase kinase-3 alpha (Homo sapiens) (UniProt P49840). Description: Inhibition of recombinant human N-terminal GST-tagged full length GSK3alpha expressed in baculovirus infected Sf9 insect cells assessed as enzyme activity incubated for 15 mins by [gamma-33]ATP based scintillation counting method relative to control. Set-up: scale not given: the % may be the effect or the level left.

The target in test [6] is T2, Mitogen-activated protein kinase kinase kinase 5 (Homo sapiens) (UniProt Q99683).
T2 sequence (whole entry): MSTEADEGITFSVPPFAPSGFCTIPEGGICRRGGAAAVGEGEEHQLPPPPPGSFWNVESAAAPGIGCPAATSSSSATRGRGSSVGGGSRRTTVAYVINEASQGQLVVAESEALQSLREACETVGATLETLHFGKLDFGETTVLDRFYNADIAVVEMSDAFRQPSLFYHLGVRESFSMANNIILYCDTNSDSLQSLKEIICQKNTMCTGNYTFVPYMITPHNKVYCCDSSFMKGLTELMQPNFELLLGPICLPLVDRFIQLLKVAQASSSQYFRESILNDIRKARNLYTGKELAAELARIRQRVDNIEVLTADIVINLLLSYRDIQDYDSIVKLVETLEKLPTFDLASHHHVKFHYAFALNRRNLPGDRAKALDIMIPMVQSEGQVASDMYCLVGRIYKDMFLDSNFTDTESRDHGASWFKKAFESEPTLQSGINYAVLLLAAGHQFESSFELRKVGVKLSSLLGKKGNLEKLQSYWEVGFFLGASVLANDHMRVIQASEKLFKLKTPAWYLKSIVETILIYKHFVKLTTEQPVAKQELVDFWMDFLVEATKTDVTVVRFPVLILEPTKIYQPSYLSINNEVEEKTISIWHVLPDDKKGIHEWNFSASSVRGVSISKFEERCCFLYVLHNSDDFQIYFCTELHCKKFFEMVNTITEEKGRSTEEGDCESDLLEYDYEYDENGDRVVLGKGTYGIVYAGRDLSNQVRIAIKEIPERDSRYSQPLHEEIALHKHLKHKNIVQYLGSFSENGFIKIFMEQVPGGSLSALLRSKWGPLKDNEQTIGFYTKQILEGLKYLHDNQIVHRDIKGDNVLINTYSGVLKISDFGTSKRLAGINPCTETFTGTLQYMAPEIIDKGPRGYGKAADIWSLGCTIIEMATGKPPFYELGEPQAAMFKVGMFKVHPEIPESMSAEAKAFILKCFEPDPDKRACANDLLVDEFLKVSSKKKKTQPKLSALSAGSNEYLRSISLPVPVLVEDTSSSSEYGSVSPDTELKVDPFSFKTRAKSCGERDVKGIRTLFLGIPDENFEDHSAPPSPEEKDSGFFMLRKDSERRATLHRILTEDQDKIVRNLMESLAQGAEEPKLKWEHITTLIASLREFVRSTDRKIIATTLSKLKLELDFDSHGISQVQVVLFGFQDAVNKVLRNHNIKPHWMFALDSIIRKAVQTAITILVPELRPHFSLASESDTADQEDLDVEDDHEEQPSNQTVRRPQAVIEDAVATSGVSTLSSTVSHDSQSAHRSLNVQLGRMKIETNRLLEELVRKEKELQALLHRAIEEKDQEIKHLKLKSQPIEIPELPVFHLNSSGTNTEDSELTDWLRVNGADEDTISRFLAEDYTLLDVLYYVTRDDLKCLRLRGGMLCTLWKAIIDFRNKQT
Description: Inhibition of recombinant human N-terminal GST-tagged ASK1 (649 to 946 residues) expressed in baculovirus infected Sf9 insect cells assessed as enzyme activity incubated for 15 mins by [gamma-33]ATP based scintillation counting method relative to control. Set-up: scale not given: the % may be the effect or the level left.

The test system of a further test is MCF7. Description: Antiproliferative activity against human MCF7 cells assessed as reduction in cell growth incubated for 72 hrs by MTT assay. The class given is functional, cell-based. The settings on record: MCF7, 72 h. The method, boiled down:
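MTT assay on MCF-7, A2780, HT29 and normal MRC5 fibroblast lines (ATCC) grown in DMEM with 10% FBS. Cells exposed to compounds for 72 h, then reduced MTT read at 570 nm.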
(Formazan colour is commonly taken as a measure of viable cells.)

Epidermal growth factor receptor (Homo sapiens), sequence (P00533 whole entry): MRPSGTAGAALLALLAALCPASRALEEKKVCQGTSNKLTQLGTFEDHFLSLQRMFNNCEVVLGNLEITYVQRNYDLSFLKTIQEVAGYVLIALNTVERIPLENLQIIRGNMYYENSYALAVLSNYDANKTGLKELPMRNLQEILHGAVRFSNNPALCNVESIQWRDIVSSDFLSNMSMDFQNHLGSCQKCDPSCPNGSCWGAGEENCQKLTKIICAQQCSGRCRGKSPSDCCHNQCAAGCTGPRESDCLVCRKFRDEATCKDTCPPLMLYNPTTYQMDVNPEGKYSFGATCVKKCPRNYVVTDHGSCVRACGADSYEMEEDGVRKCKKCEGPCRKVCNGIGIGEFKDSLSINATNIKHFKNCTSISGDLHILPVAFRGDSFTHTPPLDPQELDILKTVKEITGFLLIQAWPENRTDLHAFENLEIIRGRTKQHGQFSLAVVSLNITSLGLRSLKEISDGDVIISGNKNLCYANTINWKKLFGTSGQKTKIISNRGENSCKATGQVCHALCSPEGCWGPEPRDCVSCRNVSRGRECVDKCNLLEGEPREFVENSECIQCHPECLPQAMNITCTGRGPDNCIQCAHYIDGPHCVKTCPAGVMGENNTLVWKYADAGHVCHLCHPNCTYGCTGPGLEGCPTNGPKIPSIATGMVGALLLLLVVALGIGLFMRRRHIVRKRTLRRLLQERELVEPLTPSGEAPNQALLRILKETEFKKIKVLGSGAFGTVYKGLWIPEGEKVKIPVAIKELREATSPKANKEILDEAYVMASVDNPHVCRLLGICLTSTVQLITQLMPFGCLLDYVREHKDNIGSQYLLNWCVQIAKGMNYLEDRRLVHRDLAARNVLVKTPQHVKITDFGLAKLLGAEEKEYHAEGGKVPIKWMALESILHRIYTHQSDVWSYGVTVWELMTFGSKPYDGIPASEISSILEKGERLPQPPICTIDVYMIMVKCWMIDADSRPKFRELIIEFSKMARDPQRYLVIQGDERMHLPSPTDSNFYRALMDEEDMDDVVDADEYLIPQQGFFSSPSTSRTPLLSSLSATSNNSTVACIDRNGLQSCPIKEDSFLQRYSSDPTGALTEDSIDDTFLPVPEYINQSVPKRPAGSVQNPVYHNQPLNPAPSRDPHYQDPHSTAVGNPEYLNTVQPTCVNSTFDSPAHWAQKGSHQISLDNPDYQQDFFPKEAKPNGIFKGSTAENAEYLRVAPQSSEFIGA
Ribosomal protein S6 kinase alpha-5 (Homo sapiens), sequence (O75582 whole entry, looked up): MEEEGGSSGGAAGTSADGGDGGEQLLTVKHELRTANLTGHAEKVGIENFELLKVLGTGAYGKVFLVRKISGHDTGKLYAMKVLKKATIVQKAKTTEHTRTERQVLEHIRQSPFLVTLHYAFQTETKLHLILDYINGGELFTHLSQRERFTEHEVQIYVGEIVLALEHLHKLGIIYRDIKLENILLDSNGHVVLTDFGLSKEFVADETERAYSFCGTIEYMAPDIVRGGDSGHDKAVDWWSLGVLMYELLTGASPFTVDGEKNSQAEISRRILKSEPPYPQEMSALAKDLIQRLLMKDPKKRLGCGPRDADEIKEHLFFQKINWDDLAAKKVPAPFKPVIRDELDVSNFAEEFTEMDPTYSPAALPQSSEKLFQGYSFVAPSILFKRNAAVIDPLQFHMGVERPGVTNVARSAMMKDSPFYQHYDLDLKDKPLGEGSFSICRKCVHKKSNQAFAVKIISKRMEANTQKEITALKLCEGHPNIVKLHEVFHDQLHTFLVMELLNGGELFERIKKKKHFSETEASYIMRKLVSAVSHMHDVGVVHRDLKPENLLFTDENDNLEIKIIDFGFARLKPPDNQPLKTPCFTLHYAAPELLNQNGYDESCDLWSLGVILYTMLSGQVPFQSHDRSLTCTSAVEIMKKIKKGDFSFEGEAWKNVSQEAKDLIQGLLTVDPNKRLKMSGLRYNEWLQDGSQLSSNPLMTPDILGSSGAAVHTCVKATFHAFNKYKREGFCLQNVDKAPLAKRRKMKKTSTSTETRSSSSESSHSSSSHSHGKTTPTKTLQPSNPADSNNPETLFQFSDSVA
Glycogen synthase kinase-3 alpha (Homo sapiens), sequence (P49840 2-483 limits assumed): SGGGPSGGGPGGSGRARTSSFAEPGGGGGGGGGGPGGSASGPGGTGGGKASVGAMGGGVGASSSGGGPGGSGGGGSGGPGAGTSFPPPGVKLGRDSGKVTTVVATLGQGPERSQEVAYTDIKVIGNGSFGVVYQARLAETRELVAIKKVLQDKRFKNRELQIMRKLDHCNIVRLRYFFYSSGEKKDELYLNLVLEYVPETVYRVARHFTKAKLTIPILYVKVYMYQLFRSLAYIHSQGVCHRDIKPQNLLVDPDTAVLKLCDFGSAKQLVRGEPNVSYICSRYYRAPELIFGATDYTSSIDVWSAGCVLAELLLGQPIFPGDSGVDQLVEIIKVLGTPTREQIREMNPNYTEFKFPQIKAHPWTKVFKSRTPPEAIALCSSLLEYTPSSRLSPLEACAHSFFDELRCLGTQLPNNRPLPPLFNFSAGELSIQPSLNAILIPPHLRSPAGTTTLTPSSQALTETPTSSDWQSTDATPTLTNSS
Activin receptor type-1-like (Homo sapiens), sequence (P37023 whole entry): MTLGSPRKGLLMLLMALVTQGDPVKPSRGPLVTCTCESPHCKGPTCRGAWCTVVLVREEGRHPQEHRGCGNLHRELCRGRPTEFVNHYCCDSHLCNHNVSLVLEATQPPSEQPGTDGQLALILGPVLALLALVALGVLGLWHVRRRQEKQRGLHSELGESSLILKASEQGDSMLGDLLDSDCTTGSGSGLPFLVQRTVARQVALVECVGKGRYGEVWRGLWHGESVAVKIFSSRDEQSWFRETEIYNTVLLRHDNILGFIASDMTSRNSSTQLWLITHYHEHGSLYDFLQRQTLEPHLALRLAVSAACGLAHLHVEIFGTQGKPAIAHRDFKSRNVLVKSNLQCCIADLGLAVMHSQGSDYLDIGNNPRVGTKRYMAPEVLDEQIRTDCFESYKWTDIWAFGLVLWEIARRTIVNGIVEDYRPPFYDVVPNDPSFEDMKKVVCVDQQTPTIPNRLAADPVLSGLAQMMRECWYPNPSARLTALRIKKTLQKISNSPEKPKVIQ

With `Cc1ccc(NC(=O)c2ccc(CN3CCN(C)CC3)cc2)cc1Nc1nccc(-c2cccnc2)n1`, the Activity in test [1] is 14%; in test [2] it was 49%; in test [3] it was -38%; in test [4], 13%; in test [5], -1%; in test [6], 5%.
As usually defined, the IC50 is the concentration that gives 50% inhibition. Turning to `CCC1SCC(=O)N1c1c(C#N)c2n(c1C(=O)Nc1ccccc1)CCC2` (configuration not stated), the Activity in test [1] is -11%; in test [2], -23%; in test [3], -11%; in test [4], 10%; in test [5] it was -12%; in test [6] it was -3%. For the same compound, in the test with MCF7, the half-inhibitory concentration (IC50) was found to be 160 nM.
Regarding `CC/C=N/c1c(C#N)c2n(c1C(=O)Nc1ccccc1)CCC2`, the Activity in test [1] was 4%; in test [2], -22%; in test [3] it was -8%; in test [4] it was -10%; in test [5], -24%; in test [6], -14%. The IC50 in the test with MCF7 was 570 nM.
For `CC(C)C/C=N/c1c(C#N)c2n(c1C(=O)Nc1ccc(Br)cc1)CCC2`, the Activity is -5% in test [1]; 29% in test [2]; 1% in test [3]; 40% in test [4]; -3% in test [5]; 26% in test [6]. The IC50 in the test on MCF7 stood at 100 nM.
